The text below walks through data of ChEMBL document CHEMBL4308914, “Discovery of potent, low-absorbable sodium-dependent glucose cotransporter 1 (SGLT1) inhibitor SGL5213 for type 2 diabetes treatment” (Bioorg Med Chem, 2019).

Series [1] deals with T1, Sodium/glucose cotransporter 1 (Homo sapiens, UniProt P13866).
T1 sequence (P13866 whole entry): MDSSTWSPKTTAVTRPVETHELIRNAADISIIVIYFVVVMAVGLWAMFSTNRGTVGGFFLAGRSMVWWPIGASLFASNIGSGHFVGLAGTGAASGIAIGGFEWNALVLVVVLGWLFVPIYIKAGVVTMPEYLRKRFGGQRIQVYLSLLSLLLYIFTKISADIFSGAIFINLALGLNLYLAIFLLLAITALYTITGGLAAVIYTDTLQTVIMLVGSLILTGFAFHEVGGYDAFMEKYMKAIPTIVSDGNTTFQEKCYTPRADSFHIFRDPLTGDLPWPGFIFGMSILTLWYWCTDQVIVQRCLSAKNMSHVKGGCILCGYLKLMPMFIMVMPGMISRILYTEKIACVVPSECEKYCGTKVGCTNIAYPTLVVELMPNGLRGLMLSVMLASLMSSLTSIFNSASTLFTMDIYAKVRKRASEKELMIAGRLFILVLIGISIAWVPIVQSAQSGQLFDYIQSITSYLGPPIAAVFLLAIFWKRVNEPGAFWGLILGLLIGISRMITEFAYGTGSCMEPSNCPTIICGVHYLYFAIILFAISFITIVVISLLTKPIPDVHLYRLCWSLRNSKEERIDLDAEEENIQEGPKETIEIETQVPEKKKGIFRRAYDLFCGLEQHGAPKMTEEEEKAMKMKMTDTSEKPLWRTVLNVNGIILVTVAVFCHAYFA
The series can be described thus: Inhibition of human SGLT1 expressed in CHOK1 cells assessed as reduction in sodium-dependent glucose uptake after 30 mins in presence of [14C]-methyl-alpha -D-glucopyranoside by microbeta counting method. Format: cell-based. Put shortly: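 CHO-K1 cells stably expressing human SGLT1, preincubated 20 min in Na-free choline buffer (pH 7.4). Uptake buffer (140 mM NaCl, HEPES/Tris pH 7.4) with 0.1 mM methyl-α-D-glucopyranoside plus [14C] tracer and test compound, 30 min at 37 °C. Cells washed, lysed in NaOH, radioactivity counted. Choline-for-Na buffer as background. Six concentrations; IC50 vs untreated control; mean of at least two experiments.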

In series [2] the target is T2, Sodium/glucose cotransporter 2 (Homo sapiens, UniProt P31639).
T2 sequence (P31639 whole entry): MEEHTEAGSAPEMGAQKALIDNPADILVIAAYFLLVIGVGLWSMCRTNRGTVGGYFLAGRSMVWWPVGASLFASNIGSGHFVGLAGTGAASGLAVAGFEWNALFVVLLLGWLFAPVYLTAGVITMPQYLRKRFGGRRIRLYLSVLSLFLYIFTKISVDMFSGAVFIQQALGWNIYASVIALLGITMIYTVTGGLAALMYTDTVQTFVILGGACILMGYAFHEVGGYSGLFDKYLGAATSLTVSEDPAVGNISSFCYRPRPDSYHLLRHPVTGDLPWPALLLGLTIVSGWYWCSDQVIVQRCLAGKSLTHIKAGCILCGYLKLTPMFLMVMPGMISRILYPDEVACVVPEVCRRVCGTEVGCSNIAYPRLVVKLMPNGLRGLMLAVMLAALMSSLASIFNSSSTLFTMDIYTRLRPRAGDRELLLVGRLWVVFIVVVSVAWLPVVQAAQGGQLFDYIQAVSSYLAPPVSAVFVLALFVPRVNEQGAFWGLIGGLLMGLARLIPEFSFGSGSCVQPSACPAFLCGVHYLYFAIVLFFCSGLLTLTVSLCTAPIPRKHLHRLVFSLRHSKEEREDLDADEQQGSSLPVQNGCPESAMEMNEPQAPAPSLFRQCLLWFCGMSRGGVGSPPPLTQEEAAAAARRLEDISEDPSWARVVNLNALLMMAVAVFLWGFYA
Put plainly: Inhibition of human SGLT2 expressed in CHOK1 cells assessed as reduction in sodium-dependent glucose uptake after 1 hr in presence of [14C]-methyl-alpha -D-glucopyranoside by microbeta counting method. Format: cell-based. In a few lines:
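Human SGLT2 stably expressed in CHO-K1 cells; 20 min Na-free choline pretreatment, then Na+ uptake buffer pH 7.4 with 1 mM methyl-α-D-glucopyranoside containing [14C] label plus compound, 1 h at 37 °C. Washed, NaOH lysis, scintillation counting; Na-free buffer for background. IC50 from six concentrations relative to uninhibited uptake; mean of at least two experiments.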

Series [3] in a line: Permeability of the compound at pH 7.4 by PAMPA assay. Format: ADME. The conditions noted are these: read-out: permeability. Put shortly: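 PAMPA at pH 7.4: filter coated with GIT-0 lipid; donor compartment holds compound in universal buffer at 25 μM or 5 μM; permeability reported as ×10⁻⁶ cm/s.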
A general note: PAMPA measures passive passage across an artificial lipid membrane.

The nature of series [4]: Drug excretion in bile duct cannulated Sprague-Dawley rat bile at 0.3 mg/kg, iv administered as single dose after 24 hrs by LCMS analysis. Format: ADME, organism-based. Conditions: read-out: Drug excretion. Put shortly: (§1)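 Bile duct-cannulated SD rats given single i.v. dose in saline; urine and bile collected over 24 h. Unchanged drug quantified by LC-MS/MS and expressed as cumulative % of dose; mean ± SD of three animals.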

Series [5] is described as follows: Total clearance in Sprague-Dawley rat at 0.4 mg/kg, iv. Format: ADME, organism-based. Conditions: in vivo. In a few lines:
(§2)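 Fasted male SD rats, single i.v. dose in saline; tail-vein blood sampled over time, plasma analysed by LC-MS/MS. Parameters by non-compartmental analysis; mean of three animals.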

A short description of series [6]: Cmax in Sprague-Dawley rat at 30 mg/kg, po. Format: ADME, organism-based. Conditions: in vivo. Also noted: dose 30 mg/kg, route oral. In a few lines:
(§3)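 Fasted male SD rats dosed orally in 0.5% CMC Na; tail-vein plasma sampled over time and analysed by LC-MS/MS. Non-compartmental analysis; bioavailability relative to i.v. dosing in saline; mean of three animals.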

Series [7] can be described thus: Drug excretion in bile duct cannulated Sprague-Dawley rat urine at 0.3 mg/kg, iv administered as single dose after 24 hrs by LCMS analysis. Format: ADME, organism-based. The conditions noted are these: read-out: Drug excretion. Put shortly: as §1
Series [8] in a line: Drug uptake in Sprague-Dawley rat kidney at 0.3 mg/kg, iv administered as single dose after 24 hrs by LCMS analysis. The conditions noted are these: read-out: Drug uptake. Format: ADME, organism-based. In a few lines: (§4)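 Fasted male SD rats given single i.v. dose in saline; animals euthanized at 2, 24 and 72 h, kidneys homogenized in purified water and unchanged drug measured by LC-MS/MS (ng/g tissue). Mean ± SD of three animals; 72 h level also expressed relative to 2 h value.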

The nature of series [9]: Volume of distribution at steady sate in Sprague-Dawley rat at 0.4 mg/kg, iv. Format: ADME, organism-based. Conditions: in vivo, read-out: Vdss. In a few lines: as §2
Series [10] is described as follows: Oral bioavailability in Sprague-Dawley rat at 30 mg/kg. Format: ADME, organism-based. The conditions noted are these: in vivo. Put shortly:
as §3

Series [11] in a line: Drug uptake in Sprague-Dawley rat kidney at 0.3 mg/kg, iv administered as single dose after 72 hrs by LCMS analysis. The conditions noted are these: read-out: Drug uptake. Format: ADME, organism-based. In a few lines: as §4
The nature of series [12]: Drug uptake in Sprague-Dawley rat kidney at 0.3 mg/kg, iv administered as single dose after 2 hrs by LCMS analysis. Format: ADME, organism-based. The conditions noted are these: read-out: Drug uptake. Put shortly:
as §4

Series [13] can be described thus: Drug uptake in Sprague-Dawley rat kidney assessed as unchanged drug level at 0.3 mg/kg, iv administered as single dose after 72 hrs by LCMS analysis relative to control. Format: ADME, organism-based. The conditions noted are these: in vivo. In a few lines: as §4
The subject of series [14] is Rattus norvegicus. The series can be described thus: Antidiabetic activity in Sprague-Dawley rat assessed as reduction in blood glucose AUC (0 to 2 hrs) at 0.3 mg/kg, po dosed just prior to sucrose loading measured up to 120 mins by sucrose tolerance test relative to control. Format: functional. The arrangement: scale not given: the % may be the effect or the level left.

Series [15] deals with Rattus norvegicus. The series can be described thus: Antidiabetic activity in Sprague-Dawley rat assessed as reduction in blood glucose AUC (0 to 2 hrs) at 0.3 to 3 mg/kg, po dosed just prior to sucrose loading measured up to 120 mins by sucrose tolerance test relative to control. Format: functional.
The test system of series [16] is Rattus norvegicus. The series can be described thus: Antidiabetic activity in Sprague-Dawley rat assessed as reduction in blood glucose AUC (0 to 2 hrs) at 1 mg/kg, po dosed just prior to sucrose loading measured up to 120 mins by sucrose tolerance test relative to control. Format: functional. Also noted: scale not given: the % may be the effect or the level left.

The subject of series [17] is Rattus norvegicus. Put plainly: Antidiabetic activity in Sprague-Dawley rat assessed as reduction in blood glucose AUC (0 to 2 hrs) at 3 mg/kg, po dosed just prior to sucrose loading measured up to 120 mins by sucrose tolerance test relative to control. Also noted: scale not given: the % may be the effect or the level left. Format: functional.
The nature of series [18]: Tmax in Sprague-Dawley rat at 30 mg/kg, po. Format: ADME, organism-based. Conditions: in vivo. Put shortly: as §3
Series [19] is described as follows: Gastrointestinal toxicity in Sprague-Dawley rat assessed as induction of diarrhea at 0.3 to 3 mg/kg, po dosed just prior to sucrose loading measured up to 120 mins during sucrose tolerance test relative to control. Format: organism-based. Conditions: in vivo, 2 h.
The nature of series [20]: Half life in Sprague-Dawley rat at 0.4 mg/kg, iv. Format: ADME, organism-based. Conditions: in vivo. In a few lines:
as §2

With `Cc1cc(C)c([C@@H]2O[C@H](CO)[C@@H](O)[C@H](O)[C@H]2O)cc1Cc1ccc(/C=C/C(C)(C)C(=O)NC(C)(C)CO)cc1Cl`, in series [1], the IC50 was found to be 176 nM.

As to `Cc1cc(/C=C/C(C)(C)C(=O)NC(C)(C)CO)ccc1Cc1cc([C@@H]2O[C@H](CO)[C@@H](O)[C@H](O)[C@H]2O)c(C)cc1C`, the values for the IC50 in [2] and in series [1] were 84 nM and 111 nM, respectively. Also, the Papp in series [3] was 7.5 ×10⁻⁶ cm/s.

In the case of `Cc1cc(/C=C/C(C)(C)C(=O)NC(C)(C)C(=O)NCC(C)(C)N)ccc1Cc1cc([C@@H]2O[C@H](CO)[C@@H](O)[C@H](O)[C@H]2O)c(O)cc1C(C)C`, the dose excreted at 24 h in [4] was determined as 89.8%; in [7] it was 5.3%. In series [5], this compound showed a clearance of 62.7 mL/min/kg. Besides, the Cmax in series [6] stood at 5.34 ng/mL. Besides, the concentration at 24 h in series [8] amounted to 83.8 ng/g. Also, the Vd in series [9] worked out at 0.964 L/kg. In [10], the bioavailability was found to be 0.09%. Moreover, the concentration at 72 h in [11] worked out at 12.5 ng/g. Also, in series [12], the concentration at 2 h is 1060 ng/g. Besides, in series [13], the Drug uptake is listed as 1.2%.

On to `Cc1cc(O)c([C@@H]2O[C@H](CO)[C@@H](O)[C@H](O)[C@H]2O)cc1Cc1ccc(/C=C/C(C)(C)C(=O)NC(C)(C)CO)cc1`, for which the IC50 in series [1] came to 21 nM.

As to `COc1cc(C(C)C)c(Cc2ccc(/C=C/C(C)(C)C(=O)NC(C)(C)CO)cc2)cc1[C@@H]1O[C@H](CO)[C@@H](O)[C@H](O)[C@H]1O`, the values for the IC50 in series [2] and in [1] were 34 nM and 36 nM, respectively. Besides, the Papp in series [3] was found to be 1.8 ×10⁻⁶ cm/s.

Turning to `COc1cc(C(C)C)c(Cc2ccc(/C=C/C(C)(C)C(=O)NC(C)(C)C(=O)NCCN(C)C)cc2)cc1[C@@H]1O[C@H](CO)[C@@H](O)[C@H](O)[C@H]1O`, the Activity in the series on Rattus norvegicus [14] is 27.5%; in the series with Rattus norvegicus [16], 50.8%; with Rattus norvegicus [17], 45.7%; in series [19], “Non-Toxic”. In addition, the figures for the dose excreted at 24 h in [4] and in series [7] were 65.1% and 18.1%, respectively. In series [5], this compound gave a clearance of 67 mL/min/kg. In addition, in series [6], the highest level (Cmax) was 1.88 ng/mL. In addition, the concentration at 24 h in [8] was 104 ng/g. The Vd in series [9] amounted to 1.64 L/kg. Further, the bioavailability in series [10] stood at 0.17%. Further, the Emax in the series with Rattus norvegicus [15] was 50.8%. The Tmax in [18] was determined as 2.83 h. The concentration at 72 h in [11] was determined as 29.2 ng/g. For the same compound, the concentration at 2 h in series [12] was found to be 1090 ng/g. For the same compound, in series [13], the Drug uptake is 2.7%. Also, the half-life in [20] was 143 min.

For the compound `COc1cc(C(C)C)c(Cc2ccc(/C=C/C(C)(C)C(=O)NC(C)(C)C(=O)N3CCNCC3)cc2C)cc1[C@@H]1O[C@H](CO)[C@@H](O)[C@H](O)[C@H]1O`, the IC50 in series [2] came to 200 nM; in [1], 34 nM.

Turning to `COc1cc(C(C)C)c(Cc2ccc(/C=C/C(C)(C)C(=O)NC(C)(C)CO)cc2C)cc1[C@@H]1O[C@H](CO)[C@@H](O)[C@H](O)[C@H]1O`, the IC50 was 354 nM in series [2] and 74 nM in series [1].

The term IC50 denotes the point on the concentration scale where inhibition reaches its midpoint. In general, clearance refers to the rate of elimination divided by the concentration. For orientation: Cmax means the highest concentration seen after dosing. A word on the bioavailability: it is the share of a dose that reaches the circulation, judged against a reference dose that is usually intravenous. As usually defined, the Emax is the greatest response seen or fitted, relative to the assay's reference. One may read the Tmax as the time at which the peak concentration occurs. Usually half-life stands for the time in which the quantity being followed falls by half.
